From ChEMBL document CHEMBL2390920, “8-Benzamidochromen-4-one-2-carboxylic acids: potent and selective agonists for the orphan G protein-coupled receptor GPR35” (J Med Chem, 2013)

What was measured:
[1] = Inhibition of PDE (unknown origin); design: species or system Homo sapiens
[2] = biological target: G-protein coupled receptor 35 (Mus musculus, UniProt Q9ES90); experiment: Agonist activity at mouse GPR35 expressed in CHO cells assessed as induction of beta-arrestin recruitment after 90 mins by beta-galactosidase reporter gene assay; assay type: cell-based
Procedure, shortened: (§1)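 Mouse GPR35 introduced by transfection into a CHO β-arrestin-EA line; 20000 cells/well plated the day prior. After 90 min of compound exposure (final DMSO ≤1%), detection reagent was added and luminescence read after 60 min.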

[3] = biological target: T1, G-protein coupled receptor 35 (Homo sapiens, UniProt Q9HC97); experiment: Agonist activity at human GPR35 expressed in CHO cells assessed as induction of beta-arrestin recruitment after 90 mins by beta-galactosidase reporter gene assay; assay type: cell-based
Procedure, shortened: (§2)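 PathHunter enzyme-fragment complementation in CHO cells stably expressing β-arrestin-EA and tagged human GPR35, seeded at 20000 cells/well the day before. DMSO dilutions were further diluted 1:10 (final DMSO ≤1%). Cells were incubated 90 min, then detection reagent was added and luminescence read after 60 min.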

[4] = biological target: G protein-coupled receptor GPR35 (Rattus norvegicus) (UniProt Q33BM1); experiment: Agonist activity at rat GPR35 expressed in CHO cells assessed as induction of beta-arrestin recruitment at 10 uM after 90 mins by beta-galactosidase reporter gene assay relative to zaprinast; assay type: cell-based
Procedure, shortened: (§3)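 Rat GPR35 expressed by transfecting a parental CHO β-arrestin-EA line; cells seeded at 20000/well the day before. Compounds (final DMSO ≤1%) were incubated 90 min, followed by detection reagent and a luminescence read after 60 min.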

[5] = biological target: G protein-coupled receptor GPR35 (Rattus norvegicus, UniProt Q33BM1); experiment: Agonist activity at rat GPR35 expressed in CHO cells assessed as induction of beta-arrestin recruitment after 90 mins by beta-galactosidase reporter gene assay; assay type: cell-based; procedure, shortened: as §3
[6] = Inhibition of chloride channel (unknown origin); design: species or system Homo sapiens
[7] = biological target: G-protein coupled receptor 35 (Mus musculus) (UniProt Q9ES90); experiment: Agonist activity at mouse GPR35 expressed in CHO cells assessed as induction of beta-arrestin recruitment at 10 uM after 90 mins by beta-galactosidase reporter gene assay relative to zaprinast; assay type: cell-based; procedure, shortened: as §1
[8] = biological target: T1, G-protein coupled receptor 35; experiment: Agonist activity at human GPR35 expressed in CHO cells assessed as induction of beta-arrestin recruitment at 10 uM after 90 mins by beta-galactosidase reporter gene assay relative to zaprinast; assay type: cell-based; procedure, shortened: as §2
[9] = biological target: G protein-coupled receptor GPR35 (Rattus norvegicus) (UniProt Q33BM1); experiment: Agonist activity at rat GPR35 expressed in CHO cells assessed as induction of beta-arrestin recruitment at 10 uM after 90 mins by beta-galactosidase reporter gene assay; assay type: cell-based; procedure, shortened: as §3
[10] = biological target: T2, G-protein coupled receptor 55 (Homo sapiens, UniProt Q9Y2T6); experiment: Agonist activity at human GPR55 expressed in CHO cells assessed as induction of beta-arrestin recruitment at 10 uM after 90 mins by beta-galactosidase reporter gene assay relative to lysophosphotidylinositol; assay type: functional, cell-based
Procedure, shortened: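 Human GPR55 PathHunter CHO cells, 20000 cells/well seeded the day before, received test compound at 10 µM (final DMSO ≤1%) for 90 min. Detection reagent was then added and luminescence read after 60 min. Signal was normalized to that of 1 µM LPI.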

[11] = biological target: T2, G-protein coupled receptor 55; experiment: Antagonist activity at human GPR55 expressed in CHO cells assessed as inhibition of lysophosphotidylinositol-induced beta-arrestin recruitment preincubated for 30 mins followed by lysophosphotidylinositol induction by beta-galactosidase reporter gene assay; assay type: functional, cell-based
Procedure, shortened: (§4)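 Human GPR55 PathHunter CHO cells were preincubated 30 min with compound, then stimulated with LPI (final 1 µM). After 90 min, detection reagent was added and luminescence read 60 min later. Screening was at 10 µM; full concentration-inhibition curves were run for selected compounds to give IC50.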

[12] = biological target: T2, G-protein coupled receptor 55; experiment: Antagonist activity at human GPR55 expressed in CHO cells assessed as inhibition of lysophosphotidylinositol-induced beta-arrestin recruitment at 10 uM preincubated for 30 mins followed by lysophosphotidylinositol induction by beta-galactosidase reporter gene assay relative to control; assay type: functional, cell-based; procedure, shortened: as §4
[13] = biological target: T1, G-protein coupled receptor 35; experiment: Agonist activity at human GPR35b expressed in CHO cells assessed as induction of beta-arrestin recruitment after 90 mins by beta-galactosidase reporter gene assay; assay type: cell-based
Procedure, shortened: (§5)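 CHO β-arrestin-EA parental line transfected with human GPR35b, seeded at 20000 cells/well the day before. Compounds in DMSO were diluted 1:10 in medium or PBS (final DMSO ≤1%). After 90 min of incubation, detection reagent was added and luminescence measured 60 min later. Screening was at 10 µM.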

[14] = biological target: T1, G-protein coupled receptor 35; experiment: Agonist activity at human GPR35b expressed in CHO cells assessed as induction of beta-arrestin recruitment at 10 uM after 90 mins by beta-galactosidase reporter gene assay relative to zaprinast; assay type: cell-based; procedure, shortened: as §5
[15] = biological target: G-protein coupled receptor 35 (Mus musculus) (UniProt Q9ES90); experiment: Agonist activity at mouse GPR35 expressed in CHO cells assessed as induction of beta-arrestin recruitment at 10 uM after 90 mins by beta-galactosidase reporter gene assay; assay type: cell-based; procedure, shortened: as §1
[16] = Stability of the compound in aceronitrile/water at pH 5.5 at 1.2 mM after 4 hrs by LC-MS analysis; assay type: physicochemical; settings: buffer, pH 5.5, 4 h, 1200 µM
Procedure, shortened: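 Compound dissolved at 1.20 mM in 1:1 acetonitrile/water at pH 5.5 with no added acid, base or salt; sample then analysed by LC-MS.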

Homo sapiens = organism: Homo sapiens; experiment: Selectivity ratio of IC50 for human GPR55 to EC50 for human GPR35
[17] = Stability of the compound in aceronitrile/water at pH 3.5 at 1.2 mM after 90 mins by LC-MS analysis in presence of acetic acid and ammonium acetate; assay type: physicochemical; settings: buffer, pH 3.5, 1.5 h, 1200 µM
Procedure, shortened: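 Compound prepared at 1.20 mM in 1:1 acetonitrile/water adjusted to pH 3.5, containing acetic acid (300 mM) and ammonium acetate (2 mM); sample then analysed by LC-MS.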

[18] = Stability of the compound in aceronitrile/water at pH 8 at 1.2 mM after 2 to 4 days by LC-MS analysis in presence of ammonia and ammonium acetate; assay type: physicochemical; settings: buffer, pH 8, 1200 µM
Procedure, shortened: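 Solution of compound at 1.20 mM in 1:1 acetonitrile/water at pH 8.0, containing ammonia ([…]) and ammonium acetate (2 mM); sample then analysed by LC-MS.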

[19] = biological target: T1, G-protein coupled receptor 35; experiment: Agonist activity at human GPR35 expressed in CHO cells assessed as induction of beta-arrestin recruitment at 10 uM after 90 mins by beta-galactosidase reporter gene assay; assay type: cell-based; procedure, shortened: as §2

T2 sequence (Q9Y2T6 whole entry): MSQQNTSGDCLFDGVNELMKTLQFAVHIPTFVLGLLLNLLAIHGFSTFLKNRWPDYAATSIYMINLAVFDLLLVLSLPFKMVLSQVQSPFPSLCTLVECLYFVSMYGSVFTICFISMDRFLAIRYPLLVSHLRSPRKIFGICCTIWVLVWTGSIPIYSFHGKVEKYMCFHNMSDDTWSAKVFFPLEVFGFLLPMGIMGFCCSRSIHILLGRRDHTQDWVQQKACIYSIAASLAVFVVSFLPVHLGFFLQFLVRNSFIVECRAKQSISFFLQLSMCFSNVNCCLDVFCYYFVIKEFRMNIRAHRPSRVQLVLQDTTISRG
T1 sequence (Q9HC97 whole entry, the tested form may be a part): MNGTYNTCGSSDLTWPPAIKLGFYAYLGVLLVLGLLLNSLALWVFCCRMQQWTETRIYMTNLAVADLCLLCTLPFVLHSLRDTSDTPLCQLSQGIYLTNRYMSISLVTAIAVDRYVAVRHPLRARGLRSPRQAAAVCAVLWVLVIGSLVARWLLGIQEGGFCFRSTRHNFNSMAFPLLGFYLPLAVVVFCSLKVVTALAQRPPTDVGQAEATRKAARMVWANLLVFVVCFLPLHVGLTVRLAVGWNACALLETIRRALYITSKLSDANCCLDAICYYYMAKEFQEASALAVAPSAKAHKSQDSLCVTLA
Sequence of G protein-coupled receptor GPR35 (Rattus norvegicus) (Q33BM1 as listed by the source): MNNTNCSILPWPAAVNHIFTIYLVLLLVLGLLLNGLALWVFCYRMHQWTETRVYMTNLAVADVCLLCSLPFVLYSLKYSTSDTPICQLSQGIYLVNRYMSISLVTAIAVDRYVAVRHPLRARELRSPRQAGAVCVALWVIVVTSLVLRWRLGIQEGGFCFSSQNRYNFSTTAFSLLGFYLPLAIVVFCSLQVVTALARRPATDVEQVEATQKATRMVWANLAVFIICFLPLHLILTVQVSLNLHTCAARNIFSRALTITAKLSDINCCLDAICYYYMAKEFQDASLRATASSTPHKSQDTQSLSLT
Sequence of G protein-coupled receptor GPR35 (Q33BM1 whole entry): as the sequence (Q33BM1 as listed by the source) above
Sequence of G-protein coupled receptor 35 (Mus musculus, UniProt Q9ES90) (Q9ES90 whole entry): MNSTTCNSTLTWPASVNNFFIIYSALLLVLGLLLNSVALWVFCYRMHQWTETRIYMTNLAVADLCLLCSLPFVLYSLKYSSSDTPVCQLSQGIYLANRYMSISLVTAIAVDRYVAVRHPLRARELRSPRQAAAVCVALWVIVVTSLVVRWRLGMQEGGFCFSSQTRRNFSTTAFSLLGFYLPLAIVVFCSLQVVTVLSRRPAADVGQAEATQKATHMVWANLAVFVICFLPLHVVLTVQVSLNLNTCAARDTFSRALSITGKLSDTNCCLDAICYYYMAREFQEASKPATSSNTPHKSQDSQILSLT
Sequence of G-protein coupled receptor 35 (Mus musculus) (Q9ES90 whole entry): as above

Structure (SMILES)	Ki [1] [nM]	EC50 [2] [µM]	EC50 [3] [nM]	Emax [4] [%]	EC50 [5] [nM]	IC50 [6] [µM]	Emax [7] [%]	Emax [8] [%]	Activity [9] [%]	Activity [10] [%]	IC50 [11] [µM]	inhibition [12] [%]	EC50 [13] [nM]	Emax [14] [%]	Activity [15] [%]	Stability [16]	Ratio IC50/EC50 (Homo sapiens)	Stability [17]	Stability [18]	Activity [19] [%]
O=C(O)c1cc(=O)c2c(OCC(O)COc3cccc4oc(C(=O)O)cc(=O)c34)cccc2o1 [CROMOLYN SODIUM]	0.8	4.84	1260	104	986	5	102	119	–	–	–	–	–	–	–	–	–	–	–	–
O=C(Nc1cccc2c(=O)cc(C(=O)O)oc12)c1ccc2ccccc2c1	–	2.99	4670	–	–	–	79	125	46	6	29.1	–	–	–	–	–	–	–	–	–
COc1ccccc1C(=O)Nc1cc(Br)cc2c(=O)cc(C(=O)O)oc12	–	4.95	1660	73	1100	–	71	91	–	9	–	44	–	–	–	–	–	–	–	–
COc1ccc(C(=O)Nc2cc(Br)cc3c(=O)cc(C(=O)O)oc23)cc1OC	–	6.4	425	106	1300	–	73	102	–	-12	–	45	628	101	–	–	–	–	–	–
COc1ccc(C(=O)Nc2cc(Br)cc3c(=O)cc(C(=O)O)oc23)cc1	–	–	12.1	88	1400	–	–	121	–	0	21.7	–	22.1	136	36	Stable	> 1700	Stable	Stable	–
COc1ccc(C(=O)Nc2cc(Br)cc3c(=O)cc(C(=O)O)oc23)cn1	–	4.98	30.5	94	991	–	64	117	–	9	6.2	–	–	–	–	–	–	–	–	–
CCCOc1ccc(C(=O)Nc2cccc3c(=O)cc(C(=O)O)oc23)cc1	–	–	–	80	3610	–	–	–	–	10	–	21	–	–	13	–	–	–	–	4
